One protein from ChEMBL document CHEMBL1134486, “Synthesis and biological evaluation of purine-containing butenolides” (J Med Chem, 2001) can be followed below.

Compound in data set [1]: COC1=C(OC)C(O)(CCn2cnc3c(N)ncnc32)OC1=O
As to the kind of experiment: (§1) Rate of deamination in the presence of calf mucosal adenosine deaminase (ADA). In short, it runs like this:
(§2)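 Deamination rates followed with calf mucosal ADA (EC 3.5.4.4) in buffer solutions; Km and Vmax relative to adenosine as substrate; inhibition (Ki) assessed with adenosine as substrate.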

Compound in data set [2]: COC1=C(OC)/C(=C/Cn2cnc3c(N)ncnc32)OC1=O
The description is as §1. Summed up:
as §2

One may read the Km as the substrate concentration at which the rate is half of its maximum.

Some results are limits rather than exact numbers.

B1: Adenosine deaminase (Bos taurus), P56658 (protein)
chain: MAQTPAFNKPKVELHVHLDGAIKPETILYYGRKRGIALPADTPEELQNIIGMDKPLSLPEFLAKFDYYMPAIAGCREAVKRIAYEFVEMKAKDGVVYVEVRYSPHLLANSKVEPIPWNQAEGDLTPDEVVSLVNQGLQEGERDFGVKVRSILCCMRHQPSWSSEVVELCKKYREQTVVAIDLAGDETIEGSSLFPGHVKAYAEAVKSGVHRTVHAGEVGSANVVKEAVDTLKTERLGHGYHTLEDATLYNRLRQENMHFEVCPWSSYLTGAWKPDTEHPVVRFKNDQVNYSLNTDDPLIFKSTLDTDYQMTKNEMGFTEEEFKRLNINAAKSSFLPEDEKKELLDLLYKAYGMPSPASAEQCL
Consider B1, for which the Km is more than 800 µM in data set [1] and 266 µM in data set [2].
